Assay results taken from ChEMBL document CHEMBL1131473, “A novel class of orally active non-peptide bradykinin B2 receptor antagonists. 1. Construction of the basic framework” (J Med Chem, 1998).

Columns and labels:
[1] = target: T1, B2 bradykinin receptor (Cavia porcellus, UniProt O70526); experiment: In vitro for inhibition of specific binding of [3H]BK (0.06 nM) to bradykinin receptor B2 in guinea pig ileum membrane preparations.; format: cell membranes
T1 sequence (O70526 whole entry): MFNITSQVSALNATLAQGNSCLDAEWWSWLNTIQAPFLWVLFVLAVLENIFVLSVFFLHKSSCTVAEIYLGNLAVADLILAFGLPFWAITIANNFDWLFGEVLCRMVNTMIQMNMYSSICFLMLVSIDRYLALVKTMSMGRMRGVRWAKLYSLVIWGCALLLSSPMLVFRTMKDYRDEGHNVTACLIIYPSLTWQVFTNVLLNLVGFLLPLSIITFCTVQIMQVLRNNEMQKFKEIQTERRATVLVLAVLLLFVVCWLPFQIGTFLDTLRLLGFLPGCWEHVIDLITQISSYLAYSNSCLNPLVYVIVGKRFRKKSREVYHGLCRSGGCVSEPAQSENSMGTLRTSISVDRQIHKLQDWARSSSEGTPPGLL
Procedure, shortened: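 Ileal membranes from male Hartley guinea pigs, prepared in TES/1,10-phenanthroline pH 6.8 by 1000g then 100000g spins. Assay buffer held bacitracin, DTT, 1 μM captopril and 0.1% BSA. Membranes (0.2 mg protein/mL) incubated with [3H]BK (final 0.06 nM) and varying compound concentrations for 60 min at room temperature. Bound ligand filtered on GF/B and counted by scintillation; nonspecific binding taken with 1 μM unlabeled BK.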

[2] = test system: Cavia porcellus; experiment: In vivo functional antagonistic activity against BK-induced bronchoconstriction in guinea pigs at an oral dose of 1 mg/kg.
Procedure, shortened: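 Male Hartley guinea pigs (470-750 g), fasted, anesthetized with pentobarbital (30 mg/kg ip), ventilated, given alcuronium iv and propranolol sc. BK (5 μg/kg iv) raised pulmonary insufflation pressure, measured by modified Konzett–Rössler. Compound in 0.5% methylcellulose, or vehicle, was given by oesophageal cannula. BK was repeated 30 min later. Response expressed as ΔPIP after drug over ΔPIP before drug ×100; Student's t-test vs control.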

[3] = Compound at a dose of 10 mg/kg was orally administered to rats and Area under curve was reported; format: ADME, organism-based; design: dose 10 mg/kg, route oral; conditions: rat, in vivo, po
Procedure, shortened: (§1)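 Male Sprague-Dawley rats (3), starved overnight, given compound orally in 0.5% methocel (0.5 mL/100 g). Femoral-artery blood sampled at 0, 0.5, 1, 2, 4 and 6 h. Intravenous arm used a DMSO solution into the femoral vein, sampled 0 min–6 h. Plasma extracted with CHCl3, dried, reconstituted in MeOH and quantified by HPLC peak area against spiked time-0 plasma standards.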

[4] = Compound at a dose of 10 mg/kg was orally administered to rats and Half-life value was reported; format: ADME, organism-based; design: dose 10 mg/kg, route oral; conditions: rat, in vivo, po; procedure, shortened: as §1
[5] = Compound at a dose of 10 mg/kg was orally administered to rats and maximum plasma concentration was reported; format: ADME, organism-based; design: dose 10 mg/kg, route oral; conditions: rat, po; procedure, shortened: as §1
[6] = Compound at a dose of 10 mg/kg was orally administered to rats and Bioavailability was reported; format: ADME, organism-based; conditions: rat, in vivo, po, read-out: BA; procedure, shortened: as §1

IC50 [1] [nM]	SMILES	also measured
490	Cc1nc2c(OCc3c(Cl)ccc(Cl)c3Cl)cccn2c1Br	
420	CC(=O)N(C)c1c(Cl)cc(Cl)c(COc2cccn3c(Br)c(C)nc23)c1Cl	
31000	CCn1c(C)cc(C#N)c1-c1ccc(COc2cc(C)nc3ccccc23)cc1	
16	CC(=O)NCC(=O)N(C)c1ccc(Cl)c(COc2cccn3c(Br)c(C)nc23)c1Cl.Cl	inhibition in vivo at 1 mg/kg [2]: 62.3%; AUC [3]: 3150 ng·h/mL; half-life [4]: 25.2 min; Cmax [5]: 3640 ng/mL
72	CCC(=O)N(C)c1ccc(Cl)c(COc2cccn3c(Br)c(C)nc23)c1Cl	
4500	Cc1cn2cccc(OCc3c(Cl)cccc3Cl)c2n1	
150	CCN(C(C)=O)c1ccc(Cl)c(COc2cccn3c(Br)c(C)nc23)c1Cl	
1700	Cc1nc2c(OCc3c(Br)cccc3Br)cccn2c1Cl	
2100	Cc1nc2c(OCc3c(Cl)ccc(N(C)S(C)(=O)=O)c3Cl)cccn2c1Br	
46	CNC(=O)NCC(=O)N(C)c1ccc(Cl)c(COc2cccn3c(Br)c(C)nc23)c1Cl	inhibition in vivo at 1 mg/kg [2]: 41.5%
> 100000	Cc1nc2c(C(=O)Nc3c(Cl)cccc3Cl)cccn2c1Br	
2.4	Cc1nc2c(OCc3c(Cl)ccc(N(C)C(=O)CNC(=O)CN(C)C)c3Cl)cccn2c1Br	inhibition in vivo at 1 mg/kg [2]: 72.4%; AUC [3]: 940 ng·h/mL; bioavailability [6]: 32.8%; half-life [4]: 18 min; Cmax [5]: 290 ng/mL
580	COCC(=O)N(C)c1ccc(Cl)c(COc2cccn3c(Br)c(C)nc23)c1Cl	
> 100000	FC(F)(F)c1cn2cccc(OCc3c(Cl)cccc3Cl)c2n1	
200	Cc1nc2c(OCc3c(Cl)cccc3Cl)cccn2c1Cl	
540	COc1ccc(Cl)c(COc2cccn3c(Br)c(C)nc23)c1Cl	
31000	Clc1cccc(Cl)c1COc1cccn2ccnc12	
> 100000	CC(=O)N(Cc1c(Cl)cccc1Cl)c1cccn2c(Br)c(C)nc12	
380	Cc1nc2c(OCc3c(Cl)ccc(N(C)C(=O)CN)c3Cl)cccn2c1Br	
1400	COC(=O)N(C)c1ccc(Cl)c(COc2cccn3c(Br)c(C)nc23)c1Cl	
19	CCC(=O)NCC(=O)N(C)c1ccc(Cl)c(COc2cccn3c(Br)c(C)nc23)c1Cl	inhibition in vivo at 1 mg/kg [2]: 48.4%
350	CNC(=O)N(C)c1ccc(Cl)c(COc2cccn3c(Br)c(C)nc23)c1Cl	
> 100000	CCOC(=O)c1c(C)nc2c(OCc3c(Cl)cccc3Cl)cccn12	
580	Cc1nc2c(OCc3c(Cl)ccc(N(C)C(=O)CNS(C)(=O)=O)c3Cl)cccn2c1Br	inhibition in vivo at 1 mg/kg [2]: 48.4%
> 100000	Cc1nc2c(NC(=O)c3c(Cl)cccc3Cl)cccn2c1Cl	

IC50 [1] [nM]	SMILES	also measured
7.8	CCCCC(=O)NCC(=O)N(C)c1ccc(Cl)c(COc2cccn3c(Br)c(C)nc23)c1Cl	inhibition in vivo at 1 mg/kg [2]: 29.7%
> 100000	Cc1nc2c(/C=C/c3c(Cl)cccc3Cl)cccn2c1Br	
54	CC(=O)N(C)c1ccc(Cl)c(COc2cccn3c(Br)c(C)nc23)c1Cl	
410	CCN(C)c1ccc(Cl)c(COc2cccn3c(Br)c(C)nc23)c1Cl	
230	Cc1nc2c(OCc3c(Cl)cccc3Cl)cccn2c1Br	
1800	CC(=O)Nc1ccc(Cl)c(COc2cccn3c(Br)c(C)nc23)c1Cl	
8.9	CCCC(=O)NCC(=O)N(C)c1ccc(Cl)c(COc2cccn3c(Br)c(C)nc23)c1Cl	inhibition in vivo at 1 mg/kg [2]: 52.7%; AUC [3]: 11700 ng·h/mL; bioavailability [6]: 90%; half-life [4]: 18 min; Cmax [5]: 9970 ng/mL
810	CC(=O)NCCC(=O)N(C)c1ccc(Cl)c(COc2cccn3c(Br)c(C)nc23)c1Cl	
16	CC(=O)NCC(=O)N(C)c1ccc(Cl)c(COc2cccn3c(Br)c(C)nc23)c1Cl	
500	CC(=O)OCC(=O)N(C)c1ccc(Cl)c(COc2cccn3c(Br)c(C)nc23)c1Cl	
42	Cc1nc2c(OCc3c(Cl)ccc([N+](=O)[O-])c3Cl)cccn2c1Br	
1800	Cc1nc2c(OCc3c(F)cccc3F)cccn2c1Cl	
26	CCCNC(=O)NCC(=O)N(C)c1ccc(Cl)c(COc2cccn3c(Br)c(C)nc23)c1Cl	inhibition in vivo at 1 mg/kg [2]: 62.4%
> 100000	Cc1nc2c(COc3c(Cl)cccc3Cl)cccn2c1Br	
1500	Cc1nc2c(OCc3c(F)cccc3Cl)cccn2c1Br	
770	CC(=O)NC(C)C(=O)N(C)c1ccc(Cl)c(COc2cccn3c(Br)c(C)nc23)c1Cl (stereo not drawn)	
1600	CC(=O)N(C)CC(=O)N(C)c1ccc(Cl)c(COc2cccn3c(Br)c(C)nc23)c1Cl	
10000	CCc1cn2cccc(OCc3c(Cl)cccc3Cl)c2n1	
7600	C#CCOCc1c(C)nc2c(OCc3c(Cl)cccc3Cl)cccn12	
1500	Cc1nc2c(OCc3c(Cl)ccc(N)c3Cl)cccn2c1Br	
7500	Cc1nc2c(OCc3c(Cl)cccc3Cl)cccn2c1CO	
1200	Cc1nc2c(NCc3c(Cl)cccc3Cl)cccn2c1Cl	
> 100000	Cc1nc2c(C(=O)Oc3c(Cl)cccc3Cl)cccn2c1Br	
9	CCNC(=O)NCC(=O)N(C)c1ccc(Cl)c(COc2cccn3c(Br)c(C)nc23)c1Cl	inhibition in vivo at 1 mg/kg [2]: 57.2%; AUC [3]: 58900 ng·h/mL; bioavailability [6]: 75%; half-life [4]: 30 min; Cmax [5]: 52600 ng/mL
